This passage reports Kd, ΔTm and Activity results from ChEMBL document CHEMBL4477258, “Ca-asp bound X-ray structure and inhibition of Bacillus anthracis dihydroorotase (DHOase)” (Bioorg Med Chem, 2016).

Active and inactive are the calls of the source. No cut-off for these calls is given here. Where only a bound is given, the exact number is not on record here.

The target of experiment [1] is T1, Dihydroorotase (Bacillus anthracis, UniProt Q81WF0).
T1 sequence (Q81WF0 whole entry): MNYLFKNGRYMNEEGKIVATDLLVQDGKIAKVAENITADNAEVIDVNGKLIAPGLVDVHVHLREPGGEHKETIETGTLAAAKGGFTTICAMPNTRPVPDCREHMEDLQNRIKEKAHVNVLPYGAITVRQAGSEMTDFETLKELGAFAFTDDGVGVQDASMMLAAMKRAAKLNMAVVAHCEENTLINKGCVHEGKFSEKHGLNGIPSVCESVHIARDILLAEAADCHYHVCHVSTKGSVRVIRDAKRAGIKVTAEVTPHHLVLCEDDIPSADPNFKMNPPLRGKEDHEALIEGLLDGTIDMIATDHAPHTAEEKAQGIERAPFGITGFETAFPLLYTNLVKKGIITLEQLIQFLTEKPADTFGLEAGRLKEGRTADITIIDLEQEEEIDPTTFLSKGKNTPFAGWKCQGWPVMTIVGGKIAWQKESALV
Description: (§1) Binding affinity to Bacillus anthracis Sterne His-tagged DHOase expressed in Escherichia coli BL21(DE3) Gold cells in presence of N-carbamyl-L-aspartate by surface plasmon resonance analysis. On the set-up: species or system Bacillus anthracis str. Sterne. An outline of the steps:
(§2)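 His-tag-cleaved DHOase immobilized on a CM5 chip, with a blank reference channel. Compounds run at 0–200 μM (2-fold dilutions) at 25 °C, 10 μL/min, in PBS-P with 2% DMSO, 0.5 mM TCEP and 1 mM Ca-asp. KD taken from steady-state affinity fit. SD from three independent experiments.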
(In SPR one partner is held on a chip, and binding of the other changes the refractive index at the surface.)

Experiment [2] deals with T1, Dihydroorotase. As to the kind of experiment: Binding affinity to Bacillus anthracis Sterne His-tagged DHOase expressed in Escherichia coli BL21(DE3) Gold cells by surface plasmon resonance analysis. On the set-up: species or system Bacillus anthracis str. Sterne. The method, boiled down: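 His-tag-cleaved DHOase amine-coupled to a CM5 chip at pH 4.5. Ethanolamine-blocked channel used as reference. Compounds run at 0–200 μM (2-fold dilutions) in PBS-P with 2% DMSO and 0.5 mM TCEP, at 10 μL/min and 25 °C. KD taken from steady-state affinity fit of equilibrium response. SD from three independent experiments.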

The target of experiment [3] is T2, Dihydroorotase (Bacillus anthracis) (UniProt Q81WF0).
T2 sequence (whole entry): T1 sequence (Q81WF0 whole entry)
Description: Binding affinity to Bacillus anthracis Sterne His-tagged DHOase expressed in Escherichia coli BL21(DE3) Gold cells assessed as change in melting temperature at 400 uM incubated for 10 mins by SYPRO orange dye based fluorescence thermal shift assay. Conditions: Bacillus anthracis str. Sterne. An outline of the steps:
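Histidine-tagged DHOase at 5 μM final in 50 mM MES pH 6.5, 0.01% CHAPS, 150 mM NaCl, 2 mM TCEP. Fragment added at 400 μM final and incubated 10 min at room temperature, then SYPRO Orange at 10X diluted from 5000X stock. Heated 25 to 95 °C at […], fluorescence read at ex/em 470/623 nm. Tm shift >2 °C scored as a hit.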

In experiment [4] the target is T2, Dihydroorotase (Bacillus anthracis). The experiment is described as §1. Conditions: Bacillus anthracis str. Sterne. The method, boiled down: as §2
Experiment [5] has the same target. As to the kind of experiment: Inhibition of Bacillus anthracis Sterne His-tagged DHOase expressed in Escherichia coli BL21(DE3) Gold cells using DHO as substrate assessed as enzyme activity at 25 or 400 uM preincubated for 10 mins followed by substrate addition measured after 30 mins by DAMO-TSC reagent based colorimetric assay relative to control. The arrangement: scale not given: the % may be the effect or the level left. Conditions: Bacillus anthracis str. Sterne. An outline of the steps: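 Reverse reaction run in duplicate. Fragments at 400 μM or compounds at 25 μM final, 10 min at room temperature. 10 μL of 320 μM DHO added, 30 min reaction, quenched with acidic DAMO-TSC. Colour developed 16 h in the dark, A540 read.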

Turning to `COc1ccc2[nH]c3c(c2c1)CCNC3(NC#N)SC` (stereo not drawn), the figures for the Kd at Dihydroorotase [1] (read-out: Kd) and on Dihydroorotase [2] (read-out: Kd) were 144 µM and 21 to 119 µM, respectively.
On to `Cc1ccc2[nH]c3c(c2c1)CCNC3`, for which the Kd result at Dihydroorotase [1] and at Dihydroorotase [2] was “Not Active” each time.
With `Cn1ccc2c(CO)cccc21`, the ΔTm in experiment [3] is more than 2 °C. In addition, in experiment [4], the result was Active. For the same molecule, the Activity in experiment [5] is less than 50%. Moreover, the Kd at Dihydroorotase [2] (read-out: Kd) lay within 67 to 334 µM.
For the molecule `COc1ccc2[nH]c3c(c2c1)CCNC3`, the dissociation constant Kd at Dihydroorotase [1] (read-out: Kd) was 675 µM; on Dihydroorotase [2] (read-out: Kd) it was 588 µM.
Turning to `CCC(=O)Nc1cc(OC)cc(OC)c1`, in experiment [3], the ΔTm is more than 2 °C. In addition, the Kd at Dihydroorotase [1] (read-out: Kd) stood at 281 µM; at Dihydroorotase [2] (read-out: Kd), 157 µM. For the same molecule, in experiment [5], the Activity was less than 50%.
For `COc1ccc2[nH]c3c(c2c1)CN(C(C)=O)CC3`, the ΔTm in experiment [3] is more than 2 °C. In addition, the Kd at Dihydroorotase [1] (read-out: Kd) amounted to 215 µM; at Dihydroorotase [2] (read-out: Kd), 205 µM. Also, in experiment [5], the Activity is less than 50%.
Regarding `COc1ccc2[nH]c3c(c2c1)CCNC31CCOCC1`, the shift in melting temperature (ΔTm) in experiment [3] is more than 2 °C. Besides, the dissociation constant (Kd) at Dihydroorotase [1] (read-out: Kd) is 314 µM; at Dihydroorotase [2] (read-out: Kd), 380 µM. Moreover, the Activity in experiment [5] was less than 50%.
On to `CCC1NCCn2cccc21` (stereo not drawn), for which, in experiment [3], the ΔTm is more than 2 °C. Also, the outcome in experiment [4] was Active. Moreover, the Activity in experiment [5] is less than 50%. Further, the Kd on Dihydroorotase [2] (read-out: Kd) was in the range of 67 to 334 µM.
With `CSC1(NC#N)NCCc2c1[nH]c1ccc(F)cc21` (stereo not drawn), in experiment [3], the thermal shift (ΔTm) is more than 2 °C. For the same molecule, on Dihydroorotase [1] (read-out: Kd), the Kd was more than 1000 µM. Also, in experiment [5], the Activity was less than 50%.
With `CCS(=O)(=O)N(C)c1ccc(C(=O)N2CCCC2)cc1`, the ΔTm in experiment [3] is more than 2 °C. Further, in experiment [4], the outcome was Active. In addition, the Activity in experiment [5] was less than 50%. Also, on Dihydroorotase [2] (read-out: Kd), the Kd is 67 to 334 µM.
Turning to `COc1ccc2[nH]c(CN)cc2c1`, on Dihydroorotase [2], the dissociation constant Kd entry is “Not Active”.
Turning to `CCC(=O)Nc1ccc(OC)cc1OC`, the ΔTm in experiment [3] is more than 2 °C. Besides, the Kd on Dihydroorotase [1] (read-out: Kd) and at Dihydroorotase [2] (read-out: Kd) was 170 µM each time. For the same molecule, the Activity in experiment [5] is less than 50%.

As a reminder, the Kd is the free concentration of one partner at which half of the binding sites on the other are occupied at equilibrium, for simple one-to-one binding. What is called ΔTm is the change in melting temperature against a reference sample.
